Data set [1] relates to Rattus norvegicus. As to the kind of experiment: Hypolipidemic activity in Wistar rat assessed as reduction in plasma triglyceride level at 425 umol/kg/day administered through diet for 10 days. Type of data set: functional. As to conditions: 240 h.
Data set [2] relates to Rattus norvegicus. As to the kind of experiment: Hypolipidemic activity in Wistar rat assessed as reduction in plasma cholesterol level at 425 umol/kg/day administered through diet for 10 days. Type of data set: functional. As to conditions: 240 h. The method in brief: (§1)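 Young male Wistar rats, 170-190 g initial weight, groups of six, given compound mixed thoroughly into Purina Lab Chow ad libitum for 4 or 10 days as stated. Daily dose calculated from food consumption and body weight. Bled by cardiac puncture at end of treatment; plasma cholesterol measured by automated procedure. Expressed as percent reduction versus simultaneous untreated control group; Student's t test.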

The test system of data set [3] is Rattus norvegicus. As to the kind of experiment: Increase in liver weight in Wistar rat at 425 umol/kg/day administered through diet for 10 days. In kind it is ADME, organism-based. The following applies: in vivo, po, 240 h.
Data set [4] deals with Rattus norvegicus. The data set is described as follows: Increase in cholesterol level in Wistar rat liver at 425 umol/kg/day administered through diet for 10 days. Type of data set: ADME, organism-based. The following applies: in vivo, po, 240 h.
For data set [5], the system named is Rattus norvegicus. As to the kind of experiment: Hypolipidemic activity in Wistar rat assessed as reduction in plasma cholesterol level at 470 umol/kg/day administered through diet for 4 days. The following applies: 96 h. In kind it is functional. The essentials:
as §1

Data set [6] concerns Rattus norvegicus. As to the kind of experiment: Increase in liver weight in Wistar rat at 470 umol/kg/day administered through diet for 4 days. Type of data set: ADME, organism-based. The following applies: in vivo, po, 96 h.
The test system of data set [7] is Rattus norvegicus. The data set is described as follows: Hypolipidemic activity in Wistar rat assessed as reduction in plasma cholesterol level at 428 umol/kg/day administered through diet for 10 days. In kind it is functional. The following applies: 240 h. The essentials: as §1
Data set [8] has as its system Rattus norvegicus. The data set is described as follows: Hypolipidemic activity in Wistar rat assessed as reduction in plasma triglyceride level at 428 umol/kg/day administered through diet for 10 days. As to conditions: 240 h. Type of data set: functional.
Data set [9] deals with Rattus norvegicus. As to the kind of experiment: Hypolipidemic activity in Wistar rat assessed as reduction in plasma triglyceride level at 470 umol/kg/day administered through diet for 4 days. In kind it is functional. The following applies: 96 h.
Data set [10] has as its system Rattus norvegicus. The data set is described as follows: Increase in cholesterol level in Wistar rat liver at 470 umol/kg/day administered through diet for 4 days. Type of data set: ADME, organism-based. The following applies: in vivo, po, 96 h.
In data set [11] the test system is Rattus norvegicus. As to the kind of experiment: Increase in liver weight in Wistar rat at 444 umol/kg/day administered through diet for 10 days. In kind it is ADME, organism-based. The following applies: in vivo, po, 240 h.
The subject of data set [12] is Rattus norvegicus. As to the kind of experiment: Hypolipidemic activity in Wistar rat assessed as reduction in plasma triglyceride level at 444 umol/kg/day administered through diet for 10 days. Type of data set: functional. As to conditions: 240 h.
Data set [13] concerns Rattus norvegicus. The data set is described as follows: Hypolipidemic activity in Wistar rat assessed as reduction in plasma cholesterol level at 444 umol/kg/day administered through diet for 10 days. As to conditions: 240 h. Type of data set: functional. The essentials: as §1
For data set [14], the system named is Rattus norvegicus. As to the kind of experiment: Increase in cholesterol level in Wistar rat liver at 444 umol/kg/day administered through diet for 10 days. In kind it is ADME, organism-based. As to conditions: in vivo, po, 240 h.
The test system of data set [15] is Rattus norvegicus. The data set is described as follows: Hypolipidemic activity in Wistar rat assessed as reduction in plasma triglyceride level at 415 umol/kg/day administered through diet for 4 days. In kind it is functional. The following applies: 96 h. The method in brief:
(§2)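 Young male Wistar rats (initial weight 170-190 g), groups of six, fed compound mixed into Purina Lab Chow ad libitum for 4 or 10 days; daily dose calculated from food consumption and body weight. Bled by cardiac puncture; plasma cholesterol and triglycerides by automated procedures; percent reduction versus simultaneous untreated controls, Student's t test.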

The subject of data set [16] is Rattus norvegicus. As to the kind of experiment: Hypolipidemic activity in Wistar rat assessed as reduction in plasma cholesterol level at 415 umol/kg/day administered through diet for 4 days. In kind it is functional. As to conditions: 96 h. The essentials:
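Young male Wistar rats, 170-190 g at start, in groups of six, given compound mixed into Purina Lab Chow ad libitum for 4 or 10 days as stated. Daily dose was calculated from food consumption and body weight. Plasma was taken by cardiac puncture at the end and cholesterol measured by automated procedure. Results are % reduction versus a concurrent untreated control group, with Student's t test.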

The test system of data set [17] is Rattus norvegicus. The data set is described as follows: Increase in cholesterol level in Wistar rat liver at 415 umol/kg/day administered through diet for 4 days. In kind it is ADME, organism-based. The following applies: in vivo, po, 96 h.
Data set [18] concerns Rattus norvegicus. The data set is described as follows: Increase in liver weight in Wistar rat at 415 umol/kg/day administered through diet for 4 days. In kind it is ADME, organism-based. The following applies: in vivo, po, 96 h. The method in brief:
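Male Wistar rats (170-190 g initial), groups of six, dosed via diet ad libitum for 4 or 10 days, daily dose from food consumption. Liver wet weight measured, expressed as g/100 g final body weight, compared with untreated controls run simultaneously.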

Data set [19] deals with Rattus norvegicus. As to the kind of experiment: Hypolipidemic activity in Wistar rat assessed as reduction in plasma triglyceride level at 591 umol/kg/day administered through diet for 4 days. Type of data set: functional. As to conditions: 96 h.
Data set [20] has as its system Rattus norvegicus. As to the kind of experiment: Increase in liver weight in Wistar rat at 591 umol/kg/day administered through diet for 4 days. As to conditions: in vivo, po, 96 h. Type of data set: ADME, organism-based.
The subject of data set [21] is Rattus norvegicus. As to the kind of experiment: Hypolipidemic activity in Wistar rat assessed as reduction in plasma cholesterol level at 591 umol/kg/day administered through diet for 4 days. The following applies: 96 h. Type of data set: functional. The essentials: as §2
Data set [22] relates to Rattus norvegicus. The data set is described as follows: Increase in cholesterol level in Wistar rat liver at 591 umol/kg/day administered through diet for 4 days. The following applies: in vivo, po, 96 h. Type of data set: ADME, organism-based.

What is called inhibition in vivo is the change of the read-out against control, counted positive when it falls. On to `CCCCCCCCCCCCCCCCCCCc1ccc(C(=O)O)cc1`, for which the inhibition in vivo at 425 µmol/kg in the data set with Rattus norvegicus [1] turned out to be 2%; in the data set with Rattus norvegicus [2], 8%. In addition, the figures for the Activity in the data set with Rattus norvegicus [3] and with Rattus norvegicus [4] were 10% and 0%, respectively.

Consider `CCCCCCCCCCCCOc1ccc(C(=O)O)cc1`, for which the inhibition in vivo at 470 µmol/kg was determined as 33% in the data set with Rattus norvegicus [5] and 58% in the data set with Rattus norvegicus [9]. Further, the Activity with Rattus norvegicus [6] and in the data set on Rattus norvegicus [10] was 22% each time. The inhibition in vivo at 428 µmol/kg with Rattus norvegicus [7] turned out to be 16%; with Rattus norvegicus [8], 31%.

For `CCCCCCCCCCCOc1ccc(C(=O)OC)cc1`, the Activity with Rattus norvegicus [11] turned out to be 23%; with Rattus norvegicus [14] it was 41%. The inhibition in vivo at 444 µmol/kg was 88% with Rattus norvegicus [12] and 45% in the data set on Rattus norvegicus [13].

Turning to `CCCCCCCCCCCCCCCc1ccc(C(=O)O)cc1`, the inhibition in vivo at 415 µmol/kg in the data set with Rattus norvegicus [15] stood at 58%; with Rattus norvegicus [16] it was 27%. The Activity in the data set with Rattus norvegicus [17] is recorded as 13%; with Rattus norvegicus [18] it was 4%.

As for `CCCCCCCCOc1ccc(C(=O)O)cc1`, the inhibition in vivo at 591 µmol/kg in the data set with Rattus norvegicus [19] was determined as 35%; with Rattus norvegicus [21] it was 8%. The Activity with Rattus norvegicus [20] was determined as 0%; in the data set on Rattus norvegicus [22], 12%.

The record behind these values is ChEMBL document CHEMBL3272012, “5-(Tetradecyloxy)-2-furancarboxylic acid and related hypolipidemic fatty acid-like alkyloxyarylcarboxylic acids” (J Med Chem, 1977).
